# Source: PubChem
# TPT1 inhibitor: C. albicans TPT1 enzyme inhibition; recombinant caTPT1, FP RNA substrate dephosphorylation; inhibition, % at 5 µM; actives 0.81% (n = 300,000); AID 1962;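 active means inhibition above the mean of all tested compounds plus 3 SD, set per screening campaign, cut at about 24% in these data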;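 further: plate controls were DMSO alone for no effect and ferristatin control at 100 nM for full effect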
# Rpn11 inh: inhibitors of human proteasome Rpn11; AID 588493; actives 0.59% (n = 360,000); inhibition, % at 20 µM; human 26S proteasome, Ub4-pepOG fluorescence polarization; 20S core pre-blocked with epoxomicin; O00487;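 active means inhibition at 20 µM, scaled to each plate's controls, above about 33%, limit read from the data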
# HNF4A DNA FP: change in binding of human HNF4 alpha to DNA; AID 1224865; P41235; HNF4a-FITC DNA binding, fluorescence polarization, 1 h; activity change, % at 10 µM; actives 0.3% (n = 360,000); in the data active means activity change above about 30%, passing the limit was not always enough
# SENP1 FRET inh: blocks the human SENP1 SUMO protease catalytic domain; inhibition, % at 10 µM; recombinant SENP1 catalytic domain, CyPet-SUMO1-YPet FRET cleavage; Q9P0U3; AID 624204; actives 0.21% (n = 360,000);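 active means inhibition at least 30% at 10 µM, raw YFP signal under a set limit, fluorescence ratio 0.5 to 1.5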;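 further: 0% = enzyme with DMSO and 100% = no enzyme wells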
# Target sequence (Q9P0U3 419-644 limits assumed): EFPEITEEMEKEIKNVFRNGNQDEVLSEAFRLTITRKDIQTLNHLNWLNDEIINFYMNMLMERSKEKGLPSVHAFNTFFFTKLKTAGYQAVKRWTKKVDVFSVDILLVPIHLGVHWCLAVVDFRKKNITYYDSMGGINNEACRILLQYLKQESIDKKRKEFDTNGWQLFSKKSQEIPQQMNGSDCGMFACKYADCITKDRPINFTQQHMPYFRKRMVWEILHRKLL
#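 Test system: recombinant human SENP1 catalytic domain, His6-tagged / Medium: pH 8 Tris buffer with EDTA, NaCl, BME, BSA, NP40, catalase / Also added: SUMO1 FRET substrate flanked by Cypet and Ypet, 25 nM / Times: 50 min reaction at room temperature / Signal: FRET, CFP and YFP emission / Control set: no-enzyme low control and enzyme-plus-DMSO high control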
# CSN inh: inhibitors of human CSN-mediated cullin deneddylation. actives 0.38% (n = 360,000). inhibition, % at 12.5 µM. Purified CSN, SCF-Nedd8-OG deneddylation, fluorescence polarization;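 active means pattern-corrected inhibition above about 35%, with an unprinted fluorescence ratio check between 0.5 and 1.5, limit read from the data, passing the limit was not always enough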;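 further: 0% = enzyme with substrate and 100% = substrate without enzyme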
#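 Assay system: purified human Csn5 enzyme expressed in HEK293T cells; measure: % inhibition; also added: SCFSkp2-Nedd8OG substrate at 10 nM final; technique: fluorescence polarization; times: reaction 90 min, room temperature; medium: Tris buffer pH 7.5, NaCl, DTT, Tween-20, trehalose, ovalbumin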
# ATG4B inhibitor: inhibitors of human ATG4B cysteine protease | Q9Y4P1 | ATG4B cleavage of LC3-PLA2, NBD-HPC fluorescence, 1 h | inhibition, % at 8.33 µM | actives 0.51% (n = 340,000) | AID 504462; in the data active means inhibition above about 40%
# Target sequence (Q9Y4P1 whole entry, looked up): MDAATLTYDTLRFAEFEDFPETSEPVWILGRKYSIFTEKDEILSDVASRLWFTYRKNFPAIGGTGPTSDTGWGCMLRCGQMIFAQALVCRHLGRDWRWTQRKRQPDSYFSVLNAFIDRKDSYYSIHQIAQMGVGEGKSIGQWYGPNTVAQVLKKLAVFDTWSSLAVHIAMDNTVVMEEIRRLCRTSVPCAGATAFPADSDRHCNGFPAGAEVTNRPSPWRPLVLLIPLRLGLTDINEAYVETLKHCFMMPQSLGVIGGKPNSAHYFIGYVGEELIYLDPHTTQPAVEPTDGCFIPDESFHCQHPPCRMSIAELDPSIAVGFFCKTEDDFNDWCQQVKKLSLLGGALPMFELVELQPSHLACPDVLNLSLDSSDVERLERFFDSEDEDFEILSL
# ATG4B conf: confirmation of human ATG4B inhibitors; AID 504757; inhibition, % at 8.33 µM; actives 92% (n = 320); shares compounds with ATG4B inhibitor; ATG4B protease fluorescent substrate cleavage assay; in the data active means inhibition above about 39%
# PLA2 counter: PLA2 (human) inhibition in ATG4B counter-screen. AID 588402. inhibition, % at 8.33 µM. purified PLA2, NBD-C6-HPC fluorescence, 45 min. shares compounds with ATG4B inhibitor. actives 66% (n = 1,600); in the data active means inhibition above about 50%
# * hit, by the source's call; / = no result given. Sampled rows, rich in hits. Any-hit rate of the full collection: about 2%.
SMILES,TPT1 inhibitor,Rpn11 inh,HNF4A DNA FP,SENP1 FRET inh,CSN inh,ATG4B inhibitor,PLA2 counter,others
COc1ccc(NC(=O)Cc2c(F)c(F)c(F)c(F)c2F)cc1OC,-4.5,1.1,0.7,-0.2,0.3,6.4,/,
O=C(Oc1ccccc1)c1ccccc1,/,1.3,-5.1,-0.4,-2.1,1.4,/,
COc1ccc2c(CC(=O)N3CCN(S(=O)(=O)c4ccc(F)cc4)CC3)coc2c1,/,7.1,-5.2,0.1,4.7,-7.0,/,
OC(CN1c2ccccc2Sc2ccccc21)Cn1nnc2ccccc21 (stereo not given),0.3,-1.9,2.0,1.3,1.6,44.4*,64.9*,
O=c1[nH]c(SCc2ccccc2Cl)nc2c1CCCC2,-2.3,-2.3,5.9,2.1,4.0,17.7,/,
COC(=O)C(Sc1nc(C)cc(C)c1C#N)c1ccccc1 (stereo not given),-4.5,2.6,0.3,3.1,-1.4,49.6*,56.2*,
Cc1cccc(C)c1NS(=O)(=O)c1ccc(NC(=O)c2ccc(Cl)c([N+](=O)[O-])c2)cc1,1.5,2.4,-1.8,-0.1,-0.7,48.5*,42.9,
CCCCCCCCN1C(=O)[C@H](CC(=O)NCCC(C)C)C[C@@]2(C(=O)OC)CC(C)(C)CC=C12,/,/,6.5,-1.1,-5.9,/,/,
CCC(C)[C@H]1CNC(=O)C(=O)N1CCCCC1CCCCC1 (stereo not given in full),/,/,3.5,-0.8,-0.5,/,/,
Cc1ccc2[nH]c(=O)c(CN(Cc3cccs3)Cc3nnnn3Cc3ccccc3)cc2c1,3.7,10.3,11.8,-6.8,4.9,51.5*,65.5*,
CC(C)Cn1c(SCC(=O)c2c(N)n(C)c(=O)n(C)c2=O)nc2ccccc21,-0.7,-1.1,1.0,-0.9,1.3,-4.5,/,
CCCCCCCCOC(=O)c1c(CSC(=N)N)n(C)c2cc(Br)c(OC(C)=O)cc12,-0.4,9.9,-0.5,2.7,3.9,40.4*,4.7,ATG4B conf=64.8*
O=C(Nc1nnc([C@@H]2C[C@H](O)[C@@H](CO)O2)s1)NC1CCCCC1,/,-3.0,2.6,-0.1,-1.9,/,/,
Cc1cc(=O)c2ccccc2n1Cc1ccccc1,-2.4,1.1,-0.4,0.3,-3.1,-16.6,/,
CN(C)c1cccc(C(=O)n2cc(C(=O)c3cc(F)ccc3O)cn2)c1,-1.8,2.4,-0.2,-4.0,3.6,50.9*,1.7,ATG4B conf=50.3*
COc1ccc2c(c1)c1nc3ccccc3nc1n2CCCN1C(=O)c2ccccc2C1=O,8.2,2.2,30.2,86.6,11.0,-12.8,/,
CCc1ccccc1NC(=O)CN(C)C(=O)COC(=O)c1ccco1,/,6.6,3.6,3.2,4.0,-2.2,/,
CCN(CC)S(=O)(=O)c1ccc(N2CCOCC2)c(NC(=O)COc2ccccc2C)c1,/,0.6,-2.2,2.9,-4.8,62.0*,75.9*,
Cc1cc(Cn2nc(-c3ccccc3)cc2C(=O)NCc2cccc(Br)c2)on1,-2.1,17.6,5.1,-1.9,-3.5,28.3,/,
Cc1sc2nc(C3CCCCC3)nc(SCC(=O)N3CC(=O)Nc4ccccc43)c2c1C,2.2,4.6,-4.0,-1.1,-1.7,94.3*,34.8,ATG4B conf=25.7*
N#Cc1c(NC(=O)Cn2c(=O)oc3ccccc32)oc(-c2ccccc2)c1-c1ccccc1,1.7,2.5,-4.7,2.3,1.4,50.3*,57.7*,
Cc1ccc(S(=O)(=O)Nc2ccccc2C=Nc2cccc(C)c2C)cc1,3.8,2.3,-1.3,-22.4,2.5,57.4*,61.2*,
C[C@@H]1CN([C@H](C)CO)C(=O)c2cc(C#CC3CC3)cnc2O[C@H]1CN(C)S(C)(=O)=O,/,9.8,-4.1,-0.9,1.0,/,/,
O=c1[nH]c(Nc2ccccc2)cc2ccccc12,21.3,-13.5,-0.9,11.7,23.9,40.0,-6.2,ATG4B conf=75.3*
N#Cc1c(NC(=S)NC(=O)c2ccccc2)sc2c1CCC2,2.7,11.3,20.5,4.2,0.6,8.1,/,
SMILES,TPT1 inhibitor,Rpn11 inh,HNF4A DNA FP,SENP1 FRET inh,CSN inh,ATG4B inhibitor,PLA2 counter,others
Oc1ccc(-c2csc(Nc3ncccn3)n2)c(O)c1,-1.9,2.8,2.3,3.3,-6.8,0.6,/,
O=C(Cc1ccccc1)N1CCN(S(=O)(=O)c2cccc([N+](=O)[O-])c2)CC1,6.9,1.1,-2.0,2.4,-1.4,5.7,/,
CC(C)[C@H](NC(=O)c1ccccc1)C(=O)Nc1ccc2c(c1)OCO2,/,7.4,-1.1,-2.4,-3.7,-9.0,/,
CCn1cnnc1SCC(=O)Nc1ccccc1C(=O)NC1CC1,/,1.8,1.5,1.3,2.7,-6.3,/,
O=C1NN(c2ccc(F)c(Cl)c2)C(=O)/C1=C\c1cccc(OC(=O)c2cccs2)c1,1.5,16.3,-3.2,1.3,14.8,60.2*,57.4*,
Cc1c(NC(=O)c2ccccc2NC(=O)COc2ccccc2)cccc1C(=O)O,-1.7,-0.6,0.0,-0.2,4.5,40.1*,-14.1,
O=C1CCCC2=C1C(c1ccncc1)c1c(nc(SCc3ccccc3Cl)[nH]c1=O)N2 (stereo not given),-1.8,11.3,6.7,-19.9,1.8,76.8*,81.0*,
COc1cccc(OCC(=O)NNC(=O)c2cccs2)c1,-2.8,-0.6,-0.3,-1.2,1.9,-6.5,/,
CCOc1cc(/C=C2/SC(=O)N(CC(=O)N3CCc4ccccc4C3)C2=O)ccc1OCC(=O)O,1.1,9.9,-1.6,-6.0,-3.0,55.8*,45.0,ATG4B conf=67.2*
O=C(O)c1ccc(N2C(=O)/C(=C/C=C/c3ccccc3)SC2=S)cc1,5.2,20.9,1.6,6.6,18.8,2.4,/,
Cc1ccc(S(=O)(=O)N2CCN(C(=O)COC(=O)CCOc3ccccc3C)CC2)c(C)c1,/,-1.3,0.1,3.1,-0.7,-11.3,/,
COC(=O)CCC(=O)OC1(C)C(=O)C2=COC(c3ccc(OC)cc3)=CC2=C(Br)C1=O (stereo not given),6.2,/,/,/,/,51.0*,56.6*,
Cc1ccc(-c2nnc(Nc3ccc(CC(N)=O)cc3)c3ccccc23)cc1,0.6,-1.8,-0.2,-1.2,4.4,97.2*,97.5*,
Cc1cc(C)cc(N(CC(=O)Nc2ccccc2-c2ccccc2)S(=O)(=O)c2ccccc2)c1,-0.4,0.6,0.4,3.9,-9.3,57.5*,13.8,
CC(O)CNc1nc2sc3c(c2c(=O)n1CCc1ccccc1)CCCCC3 (stereo not given),0.1,0.6,0.4,-8.6,1.5,41.1*,55.2*,
CCN(CC)c1nc(N)c2c(N)n(-c3ccccc3C)c(=S)c(C#N)c2c1C#N,10.6,/,6.9,-17.1,24.4,54.5*,70.3*,
